Measurements reported in paper PMC4474499 (Science Advances, 2015).

Experiments:
[1] = system: HEK-Blue hTLR2 cells; assay: QUANTI-Blue SEAP assay with anti-hTLR antibodies; format: cell-based, human; conditions: 60 nM, 24 hours
How it was run: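 HEK-Blue hTLR2 cells, 4 × 10^4/well, grown 24 h. Then 24 h in Opti-MEM/0.5% FBS containing 60 nM test compound, 0.66 nM Pam3CSK4 or 0.77 nM Pam2CSK4. Anti-hTLR1 IgG, anti-hTLR2 IgA or anti-hTLR6 IgA added at 0–10 μg/ml. Supernatant incubated with QUANTI-Blue 1 h at 37°C; A655 read.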

[2] = system: NF-κB; assay: U937 NF-κB–GFP reporter assay; format: cell-based, human; conditions: U937 cells
[3] = biological target: human TLR1/2 (Homo sapiens, UniProt O60603+Q15399); assay: Competition binding ELISA assay with biotin-labeled Pam3CSK4; conditions: 50 nM (100 ng/ml) Biotin-Pam3, 0 to 7 μM CU-T12-9
human TLR1/2, sequence (Q15399 25-580 limits assumed): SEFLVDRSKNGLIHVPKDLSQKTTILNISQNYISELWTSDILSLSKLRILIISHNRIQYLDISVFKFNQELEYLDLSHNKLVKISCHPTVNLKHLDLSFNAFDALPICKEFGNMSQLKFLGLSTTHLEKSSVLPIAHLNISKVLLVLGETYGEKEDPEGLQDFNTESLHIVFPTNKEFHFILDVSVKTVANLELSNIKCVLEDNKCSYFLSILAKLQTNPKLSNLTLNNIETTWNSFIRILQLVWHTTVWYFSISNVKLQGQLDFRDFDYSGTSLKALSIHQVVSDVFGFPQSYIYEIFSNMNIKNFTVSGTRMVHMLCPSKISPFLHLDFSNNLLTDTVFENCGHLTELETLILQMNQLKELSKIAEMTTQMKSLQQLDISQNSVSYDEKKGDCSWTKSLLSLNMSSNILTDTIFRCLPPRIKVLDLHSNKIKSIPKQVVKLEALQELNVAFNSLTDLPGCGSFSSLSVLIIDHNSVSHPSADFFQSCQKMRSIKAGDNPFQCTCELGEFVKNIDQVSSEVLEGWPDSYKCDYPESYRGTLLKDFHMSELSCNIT
human TLR1/2, sequence (O60603 21-588 limits assumed): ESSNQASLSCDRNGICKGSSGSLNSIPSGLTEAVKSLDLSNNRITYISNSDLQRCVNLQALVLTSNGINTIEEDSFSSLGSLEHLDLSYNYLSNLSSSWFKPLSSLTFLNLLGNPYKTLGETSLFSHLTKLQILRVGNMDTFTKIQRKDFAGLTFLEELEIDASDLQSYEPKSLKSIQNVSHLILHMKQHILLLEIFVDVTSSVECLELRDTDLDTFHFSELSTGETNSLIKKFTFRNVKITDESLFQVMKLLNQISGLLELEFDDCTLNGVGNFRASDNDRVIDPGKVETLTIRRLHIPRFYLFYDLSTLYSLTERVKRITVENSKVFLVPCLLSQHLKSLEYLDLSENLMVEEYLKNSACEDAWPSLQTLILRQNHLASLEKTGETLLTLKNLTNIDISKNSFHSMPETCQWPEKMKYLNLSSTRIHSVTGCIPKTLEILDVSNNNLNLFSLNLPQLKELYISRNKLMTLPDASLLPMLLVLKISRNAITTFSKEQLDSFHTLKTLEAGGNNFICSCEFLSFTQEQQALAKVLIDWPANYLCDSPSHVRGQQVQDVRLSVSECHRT
How it was run: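 Human TLR1 (5 μg/ml) plus TLR2 (4 μg/ml), or BSA, coated in 0.1 M acetate pH 5.0 overnight at 4°C. Blocked with 5% BSA 1 h. Biotin-Pam3CSK4 with or without test compound, 1 h RT. Then streptavidin-HRP (1:2000) 1 h, TMB 10–30 min, stopped with 1 M H3PO4. A450 read, 620 nm reference. Signal at zero compound set as 100%.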

[4] = biological target: human TLR5 (Homo sapiens, UniProt O60602); assay: SEAP reporter gene detection assay in HEK-Blue TLR5 cells; format: cell-based; conditions: 0 to 20 μM, 24 hours
human TLR5, sequence (O60602 21-858): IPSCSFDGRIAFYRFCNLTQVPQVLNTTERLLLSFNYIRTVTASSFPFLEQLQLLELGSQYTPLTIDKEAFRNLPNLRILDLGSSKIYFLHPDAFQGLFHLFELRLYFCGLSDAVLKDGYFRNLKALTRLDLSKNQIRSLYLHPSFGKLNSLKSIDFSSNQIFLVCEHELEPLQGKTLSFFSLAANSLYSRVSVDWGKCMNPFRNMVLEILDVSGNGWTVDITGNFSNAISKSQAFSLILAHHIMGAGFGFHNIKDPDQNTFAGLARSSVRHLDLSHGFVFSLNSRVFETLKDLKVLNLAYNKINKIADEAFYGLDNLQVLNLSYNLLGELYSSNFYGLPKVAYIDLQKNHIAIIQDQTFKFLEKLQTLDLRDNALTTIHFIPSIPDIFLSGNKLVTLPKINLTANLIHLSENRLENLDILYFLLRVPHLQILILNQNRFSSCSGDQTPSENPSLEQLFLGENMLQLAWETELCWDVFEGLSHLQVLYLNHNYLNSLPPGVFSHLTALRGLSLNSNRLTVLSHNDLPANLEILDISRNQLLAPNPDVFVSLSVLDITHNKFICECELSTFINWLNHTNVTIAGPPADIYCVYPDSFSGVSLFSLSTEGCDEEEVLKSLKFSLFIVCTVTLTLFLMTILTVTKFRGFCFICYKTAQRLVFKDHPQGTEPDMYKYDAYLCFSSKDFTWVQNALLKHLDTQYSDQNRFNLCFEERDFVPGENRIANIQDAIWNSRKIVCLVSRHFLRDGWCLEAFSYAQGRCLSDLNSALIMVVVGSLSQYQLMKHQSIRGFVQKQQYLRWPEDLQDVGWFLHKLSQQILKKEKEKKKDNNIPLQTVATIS
How it was run: (§1)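 HEK 293 cells stably carrying the human TLR and a SEAP reporter, 4 × 10^4/well, grown 24 h. Then 24 h in Opti-MEM/0.5% FBS with test compound. Positive controls: poly(I:C) 0–10.9 μg/ml (TLR3), LPS 0–36.5 ng/ml (TLR4), FLA-BS 0–10 μg/ml (TLR5), R848 0–6 μg/ml (TLR7, TLR8). Supernatant heated 30 min at 65°C, then CSPD substrate added; luminescence read after 20 min.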

[5] = biological target: human TLR2 (Homo sapiens, UniProt O60603+Q15399); assay: SEAP reporter gene detection assay in HEK-Blue hTLR2 cells; format: cell-based
human TLR2, sequence (O60603 21-784): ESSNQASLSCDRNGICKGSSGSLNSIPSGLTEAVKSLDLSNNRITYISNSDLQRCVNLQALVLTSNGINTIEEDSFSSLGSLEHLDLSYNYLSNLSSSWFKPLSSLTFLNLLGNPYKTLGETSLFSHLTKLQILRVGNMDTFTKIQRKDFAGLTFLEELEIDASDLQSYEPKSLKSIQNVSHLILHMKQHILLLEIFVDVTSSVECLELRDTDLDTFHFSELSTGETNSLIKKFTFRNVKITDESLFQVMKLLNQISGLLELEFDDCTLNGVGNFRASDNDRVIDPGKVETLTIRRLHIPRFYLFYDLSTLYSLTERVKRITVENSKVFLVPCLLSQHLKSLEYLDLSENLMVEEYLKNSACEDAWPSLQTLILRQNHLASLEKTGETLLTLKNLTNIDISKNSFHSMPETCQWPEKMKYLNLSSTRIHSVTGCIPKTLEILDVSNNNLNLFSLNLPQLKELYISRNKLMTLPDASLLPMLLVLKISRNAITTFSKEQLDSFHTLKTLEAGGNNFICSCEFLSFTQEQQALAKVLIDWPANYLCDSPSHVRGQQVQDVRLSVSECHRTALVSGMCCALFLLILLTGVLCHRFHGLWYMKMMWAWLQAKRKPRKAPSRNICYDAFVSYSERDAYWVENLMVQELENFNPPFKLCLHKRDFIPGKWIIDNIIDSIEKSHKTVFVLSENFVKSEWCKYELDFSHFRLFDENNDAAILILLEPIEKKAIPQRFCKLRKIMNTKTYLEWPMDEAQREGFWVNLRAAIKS
human TLR2, sequence (Q15399 25-786): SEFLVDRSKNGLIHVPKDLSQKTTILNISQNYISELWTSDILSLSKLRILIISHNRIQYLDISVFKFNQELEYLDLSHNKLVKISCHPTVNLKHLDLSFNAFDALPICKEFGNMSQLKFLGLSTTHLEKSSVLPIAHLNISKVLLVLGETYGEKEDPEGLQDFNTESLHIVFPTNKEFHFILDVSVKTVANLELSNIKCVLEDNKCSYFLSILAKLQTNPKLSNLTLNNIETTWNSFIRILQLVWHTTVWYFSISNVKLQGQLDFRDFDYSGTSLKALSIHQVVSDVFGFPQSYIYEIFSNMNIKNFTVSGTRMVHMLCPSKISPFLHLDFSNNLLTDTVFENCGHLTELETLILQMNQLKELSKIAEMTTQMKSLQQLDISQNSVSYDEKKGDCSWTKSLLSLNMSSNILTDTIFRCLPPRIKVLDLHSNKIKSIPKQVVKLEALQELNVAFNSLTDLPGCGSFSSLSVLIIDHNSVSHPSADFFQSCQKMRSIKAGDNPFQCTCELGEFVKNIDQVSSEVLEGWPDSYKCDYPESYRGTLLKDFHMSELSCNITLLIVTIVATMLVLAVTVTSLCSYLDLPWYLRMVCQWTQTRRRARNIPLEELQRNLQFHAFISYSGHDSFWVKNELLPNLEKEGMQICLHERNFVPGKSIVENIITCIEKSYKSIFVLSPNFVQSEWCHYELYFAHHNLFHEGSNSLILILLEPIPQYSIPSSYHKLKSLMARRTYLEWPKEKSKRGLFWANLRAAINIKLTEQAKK
How it was run: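 HEK-Blue hTLR2 cells (SEAP reporter), 4 × 10^4/well, grown 24 h. Then 24 h in Opti-MEM/0.5% FBS with compounds at 0–50 μM or 0–100 μM. Pam3CSK4 (0–66 nM) used as reference agonist. Supernatant heat-treated 30 min at 65°C, cooled, mixed with SEAP buffer and CSPD substrate; luminescence read after 20 min.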

[6] = biological target: T1, human TLR8 (Homo sapiens, UniProt Q9NR97); assay: SEAP reporter gene detection assay in HEK-Blue TLR8 cells; format: cell-based; conditions: 0 to 20 μM, 24 hours
T1 sequence (Q9NR97 27-1041): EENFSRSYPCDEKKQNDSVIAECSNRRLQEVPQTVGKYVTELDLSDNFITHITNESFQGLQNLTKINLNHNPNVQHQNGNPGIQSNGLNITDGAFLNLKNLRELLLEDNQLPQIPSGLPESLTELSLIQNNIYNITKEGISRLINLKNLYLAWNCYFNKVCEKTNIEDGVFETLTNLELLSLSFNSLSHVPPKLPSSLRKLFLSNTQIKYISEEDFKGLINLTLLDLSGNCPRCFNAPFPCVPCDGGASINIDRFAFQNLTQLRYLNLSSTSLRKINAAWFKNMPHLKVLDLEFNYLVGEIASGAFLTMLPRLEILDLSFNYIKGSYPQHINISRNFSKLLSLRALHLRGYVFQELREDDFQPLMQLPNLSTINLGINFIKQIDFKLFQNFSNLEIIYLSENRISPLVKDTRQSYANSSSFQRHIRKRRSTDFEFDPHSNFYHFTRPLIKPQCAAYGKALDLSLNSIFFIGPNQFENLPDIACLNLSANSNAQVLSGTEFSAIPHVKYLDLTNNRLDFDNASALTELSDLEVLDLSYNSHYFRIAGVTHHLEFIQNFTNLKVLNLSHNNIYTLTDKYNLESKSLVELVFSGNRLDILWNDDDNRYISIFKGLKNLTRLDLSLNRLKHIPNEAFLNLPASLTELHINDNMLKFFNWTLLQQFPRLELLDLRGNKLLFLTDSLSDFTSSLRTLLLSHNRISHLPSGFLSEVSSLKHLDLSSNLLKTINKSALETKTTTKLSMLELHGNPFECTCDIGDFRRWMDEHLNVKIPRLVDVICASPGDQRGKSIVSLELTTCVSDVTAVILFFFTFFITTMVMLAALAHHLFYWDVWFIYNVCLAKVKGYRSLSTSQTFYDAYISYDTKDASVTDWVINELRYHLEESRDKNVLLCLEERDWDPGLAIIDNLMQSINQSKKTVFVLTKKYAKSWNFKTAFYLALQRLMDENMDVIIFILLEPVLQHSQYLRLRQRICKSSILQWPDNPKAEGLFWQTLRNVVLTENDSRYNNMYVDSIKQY
How it was run: as §1

[7] = system: Raw 264.7 cells; assay: Quantitative RT-PCR of mRNA levels in Raw 264.7 macrophage cells; format: cell-based, mouse
How it was run: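 RAW 264.7 cells, 1 × 10^6/well, grown 24 h, then given fresh RPMI 1640. Exposed to test compound, or 33 nM (50 ng/ml) Pam3CSK4, for 0, 2, 8 or 24 h. Cells washed in cold PBS and frozen. Total RNA extracted (RNeasy) for qRT-PCR. Fold change calculated by ΔΔCt versus DMSO-treated cells, means ± SD.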

[8] = biological target: hTLR1 and hTLR2 (Homo sapiens, UniProt O60603+Q15399); assay: SEC-LS assay of TLR1/2 heterodimer formation; format: biochemical; conditions: CU-T12-9 0 to 40 μM or Pam3CSK4 260 nM (400 ng/ml)
hTLR1 and hTLR2, sequence (Q15399 25-580 limits assumed): as the sequence (Q15399 25-580 limits assumed) above
hTLR1 and hTLR2, sequence (O60603 21-588 limits assumed): as the sequence (O60603 21-588 limits assumed) above
How it was run: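 Human TLR2 in PBS pH 7.4 preincubated 2 h at RT with test compound or Pam3CSK4. Equimolar hTLR1 then added (final about 10 μM each) for 2 h at 37°C. Both proteins were baculovirus/insect-cell products. Samples filtered (0.1 μm) and run on size-exclusion column in PBS at 1 ml/min. Detection by in-line multi-angle light scattering, refractive index and UV.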

[9] = system: HEK-Blue hTLR2 cells; assay: MTT cell viability assay in HEK-Blue hTLR2 cells; format: cell-based, human; conditions: up to 100 μM, 24 h
How it was run: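 HEK-Blue hTLR2 cells, 40,000/well in DMEM/10% FBS, grown 24 h at 37°C, 5% CO2. Medium then replaced by Opti-MEM (0.5% FBS, non-essential amino acids) with compounds at 0–100 μM for 24 h. MTT added for 4 h; formazan dissolved in DMSO; A560 read. Cytotoxicity % = 1 − (sample − blank)/(control − blank), ×100.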

**Q.** Which “activation of QUANTI-Blue SEAP signaling” value [1] does the source give for `CNc1ccc([N+](=O)[O-])cc1-n1cnc(-c2ccc(C(F)(F)F)cc2)c1` [CU-T12-9, N-methyl-4-nitro-2-(4-(4-(trifluoromethyl)phenyl)-1H-imidazol-1-yl)aniline] here?
**A.** Its value is “strongly activates”.

**Q.** And the NF-κB activation ([2]; 5 μM, 24 hours)?
**A.** The NF-κB activation was “comparable activation to 66 nM (100 ng/ml) Pam3CSK4”.

**Q.** What about the NF-κB activation ([2]; 20 μM (GA even up to 100 μM)) of the same compound?
**A.** The NF-κB activation was “excellent NF-κB activation”.

**Q.** And the “competition with Biotin-Pam3 binding to TLR1/2” value [3]?
**A.** Its value is “can compete”.

**Q.** And the “activation of SEAP signaling, TLR5” value [4]?
**A.** Its value is “not in other TLR-overexpressing cells”.

**Q.** And the EC50 [5]?
**A.** The EC50 was 52.9 ± 6.2 nM.

**Q.** What about the “activation of SEAP signaling, hTLR2” value ([5]; 0 to 20 μM, 24 hours) of the same compound?
**A.** The value was “strongly activate”.

**Q.** And the “increase in potency relative to GA (factor)” value ([5]; replacement of –NO2 at R3)?
**A.** The value was 50.

**Q.** What about the “activation of SEAP signaling, TLR8” value [6] of the same compound?
**A.** Its value is “not in other TLR-overexpressing cells”.

**Q.** What about the “TLR1 mRNA” value ([7]; 1 μM CU-T12-9, 24 hours) of the same compound?
**A.** The value was “potently increased”.

**Q.** And the “time of highest TLR2 mRNA expression” value ([7]; 1 μM CU-T12-9 or 33 nM (50 ng/ml) Pam3CSK4, measured at 2, 8, 24 hours)?
**A.** The value was 2 h.

**Q.** What about the “IL-10 mRNA” value ([7]; 2 hours, decreased over time) of the same compound?
**A.** The value was “up-regulated”.

**Q.** And the “TNF mRNA expression” value ([7]; over time, maximal expression after 8 hours)?
**A.** The value was “increased”.

**Q.** And the “iNOS mRNA expression” value ([7]; over time, peaked at 24 hours)?
**A.** Its value is “increased”.

**Q.** And the TLR1/2 heterodimer formation [8]?
**A.** The TLR1/2 heterodimer formation was “Heterodimer formation was detected”.

**Q.** What about the cytotoxicity [9] of the same compound?
**A.** The cytotoxicity was “negligible cytotoxicity”.
